These results are taken from ChEMBL document CHEMBL4699571, “Synthesis of Natural and Unnatural Quinolones Inhibiting the Growth and Motility of Bacteria” (2020).

As a reminder, the MIC is the least concentration at which growth counts as inhibited.

Calls of active or inactive are those of the source. No cut-off for these calls is given here.

The subject of assay [1] is Bacillus spizizenii. The experiment in a line: Inhibition of swarming motility of Bacillus subtilis subsp. spizizenii ATCC 6633 at 10 uM after 24 hrs. It is filed as functional, organism-based.
In assay [2] the test system is Bacillus spizizenii. The experiment in a line: Antimicrobial activity against Bacillus subtilis subsp. spizizenii ATCC 6633 assessed as zone of inhibition at 2 mg/ml after 24 hrs by agar well diffusion method. It is filed as functional. The note with it: for zone of inhibition at 2000 µg/mL: read-out: DIZ. In a few lines: (§1)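 Preliminary agar well-diffusion screen run against a panel of eight Gram-positive and Gram-negative test microbes.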
Background: In agar diffusion tests the substance spreads into inoculated agar from a disc or well.

The test system of assay [3] is Staphylococcus epidermidis. The experiment in a line: Antimicrobial activity against Staphylococcus epidermidis ATCC 14990 assessed as zone of inhibition at 2 mg/ml after 24 hrs by agar well diffusion method. Format: functional. The note with it: for zone of inhibition at 2000 µg/mL: read-out: DIZ. In a few lines:
as §1

A further assay relates to Staphylococcus aureus. As to the kind of experiment: Antimicrobial activity against Staphylococcus aureus ATCC 12600 assessed as zone of inhibition at 2 mg/ml after 24 hrs by agar well diffusion method. It is filed as functional. The note with it: for zone of inhibition at 2000 µg/mL: read-out: DIZ. In a few lines: as §1
Assay [4] has as its system Pseudomonas aeruginosa. The experiment in a line: Antimicrobial activity against Pseudomonas aeruginosa ATCC 15692 assessed as reduction in microbial growth at 1.1 to 33.4 ug/ml after 24 hrs by broth microdilution method. Format: functional, organism-based. The following applies: dose microg/ml 1.1-33.4, time 24.0 hrs. An outline of the steps: (§2)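 P. aeruginosa growth-inhibition assay in broth. Each compound was tested at final concentrations of 1.1, 2.1, 4.2, 8.4, 16.7 and 33.4 μg/mL. The read-out is the extent of growth inhibition at each concentration.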
For orientation: Broth dilution looks for growth in wells or tubes with falling amounts of substance.

Assay [5] has as its system Pseudomonas aeruginosa. The experiment in a line: Antimicrobial activity against Pseudomonas aeruginosa ATCC 15692 assessed as zone of inhibition at 2 mg/ml after 24 hrs by agar well diffusion method. It is filed as functional. The following applies: for zone of inhibition at 2000 µg/mL: read-out: DIZ. In a few lines: as §1
For assay [6], the system named is Pseudomonas aeruginosa. As to the kind of experiment: Antimicrobial activity against Pseudomonas aeruginosa ATCC 15692 assessed as reduction in microbial growth at 2.1 to 33.4 ug/ml after 24 hrs by broth microdilution method relative to control. Format: functional. The following applies: dose microg/ml 2.1-33.4. In a few lines: as §2
The subject of assay [7] is Pseudomonas aeruginosa. The experiment in a line: Antimicrobial activity against Pseudomonas aeruginosa ATCC 15692 assessed as reduction in microbial growth after 24 hrs by broth microdilution method. It is filed as functional. An outline of the steps:
as §2

Assay [8] relates to Pseudomonas aeruginosa. The experiment in a line: Antimicrobial activity against Pseudomonas aeruginosa ATCC 15692 assessed as reduction in microbial growth at 0.25 times of MIC concentration after 2 to 24 hrs by time kill assay. It is filed as functional, organism-based. The note with it: time 2.0 hrs. An outline of the steps: (§3)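 Time-kill study against P. aeruginosa with compound at 1/4 MIC, MIC and 4 × MIC. Viable counts were followed as log CFU over a 24 h period, with sampling from 2 h onward. Ciprofloxacin served as the positive control.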

In assay [9] the test system is Pseudomonas aeruginosa. The experiment in a line: Antimicrobial activity against Pseudomonas aeruginosa ATCC 15692 assessed as reduction in microbial growth at MIC concentration after 10 hrs by time kill assay. Format: functional, organism-based. An outline of the steps: as §3
Assay [10] has as its system Pseudomonas aeruginosa. The experiment in a line: Antimicrobial activity against Pseudomonas aeruginosa ATCC 15692 assessed as reduction in microbial growth at 4 times of MIC concentration after 24 hrs by time kill assay. Format: functional, organism-based. In a few lines: as §3

On to `CO/C=C/c1cc(=O)c2ccccc2[nH]1`, for which the “swarming motility inhibition (active/not active)” value in the assay on Bacillus spizizenii [1] was “inactive”.
In the case of `CCS/C=C/c1cc(=O)c2ccccc2[nH]1`, the “diameter of the inhibition zone (DIZ)” value (in the assay on Bacillus spizizenii [2]; in assay [3]; in the assay with Pseudomonas aeruginosa [5]) was “inactive” each time. In addition, the zone of inhibition at 2000 µg/mL with Staphylococcus aureus worked out at 13 mm. Further, in the assay on Pseudomonas aeruginosa [4], the result was inactive. Also, the “swarming motility inhibition (active/not active)” value with Bacillus spizizenii [1] is “inactive”.
As to `CCCC/C=C/Cc1cc(=O)c2ccccc2[nH]1`, the “inhibition (INH)” value in the assay on Pseudomonas aeruginosa [6] came to 37%. Further, the zone of inhibition at 2000 µg/mL came to 9 mm in the assay with Bacillus spizizenii [2], 24 mm in [3], 9 mm in the assay on Staphylococcus aureus and 35 mm in the assay with Pseudomonas aeruginosa [5]. For the same compound, the MIC with Pseudomonas aeruginosa [7] was determined as 33 µg/mL. The outcome with Pseudomonas aeruginosa [4], in the assay on Pseudomonas aeruginosa [8], in the assay with Pseudomonas aeruginosa [9] and in the assay with Pseudomonas aeruginosa [10] was Active. Also, the “swarming motility inhibition (active/not active)” value in the assay with Bacillus spizizenii [1] is “Active”.
As to `CCO/C=C/c1cc(=O)c2ccccc2[nH]1`, the “swarming motility inhibition (active/not active)” value with Bacillus spizizenii [1] was “inactive”.
For the compound `CSc1ccc(Cc2cc(=O)c3ccccc3n2C)cc1`, the “diameter of the inhibition zone (DIZ)” value (with Bacillus spizizenii [2]; in assay [3]; in the assay on Staphylococcus aureus) was “inactive” throughout. The result in the assay with Pseudomonas aeruginosa [4] was inactive. Besides, in the assay with Pseudomonas aeruginosa [5], the zone of inhibition at 2000 µg/mL amounted to 36 mm. Further, the “swarming motility inhibition (active/not active)” value in the assay with Bacillus spizizenii [1] was “Active”.
Regarding `CC1(C)S[C@@H]2[C@H](NC(=O)[C@H](N)c3ccccc3)C(=O)N2[C@H]1C(=O)O` [AMPICILLIN], the figures for the zone of inhibition at 2000 µg/mL (in assay [3]; in the assay with Staphylococcus aureus) were 29 mm and 39 mm, respectively.
Turning to `O=c1cc(Cc2ccccc2)[nH]c2ccccc12`, in the assay on Pseudomonas aeruginosa [4], the outcome was inactive. In the assay on Bacillus spizizenii [1], the “swarming motility inhibition (active/not active)” value was “Active”.
On to `CSc1ccc(Cc2cc(=O)c3ccccc3[nH]2)cc1`, for which the “diameter of the inhibition zone (DIZ)” value (with Bacillus spizizenii [2]; in assay [3]; in the assay with Staphylococcus aureus) was “inactive” throughout. For the same compound, the result in the assay on Pseudomonas aeruginosa [4] was inactive. Moreover, in the assay with Pseudomonas aeruginosa [5], the zone of inhibition at 2000 µg/mL came to 29 mm. For the same compound, the “swarming motility inhibition (active/not active)” value in the assay with Bacillus spizizenii [1] is “Active”.
On to `COCc1c(C)c2ccccc2[nH]c1=O`, for which, in the assay on Bacillus spizizenii [1], the “swarming motility inhibition (active/not active)” value was “Active”.
For the compound `CS/C=C/c1cc(=O)c2ccccc2[nH]1`, the zone of inhibition at 2000 µg/mL with Bacillus spizizenii [2] worked out at 23 mm. Further, the “diameter of the inhibition zone (DIZ)” value (in assay [3]; in the assay with Staphylococcus aureus; in the assay on Pseudomonas aeruginosa [5]) was “inactive” in each case. Further, the outcome in the assay on Pseudomonas aeruginosa [4] was inactive. The “swarming motility inhibition (active/not active)” value in the assay with Bacillus spizizenii [1] was “inactive”.
Turning to `CSCc1c(C)c2ccccc2[nH]c1=O`, the “swarming motility inhibition (active/not active)” value in the assay with Bacillus spizizenii [1] was “Active”.
In the case of `CCSC(SCC)c1c(C)c2ccccc2[nH]c1=O`, in the assay with Pseudomonas aeruginosa [4], the outcome was inactive. Besides, the “swarming motility inhibition (active/not active)” value in the assay with Bacillus spizizenii [1] is “inactive”.
As for `CCOC(OCC)c1c(C)c2ccccc2[nH]c1=O`, in the assay on Bacillus spizizenii [1], the “swarming motility inhibition (active/not active)” value was “inactive”.
On the same count and under the same terms, the result for `CCCC/C=C/Cc1cc(=O)c2ccccc2n1C` reads “Active”; that for `CS/C=C\c1cc(=O)c2ccccc2[nH]1`, “inactive”; that for `Cc1c(CN(C)C)c(=O)[nH]c2ccccc12`, “Active”.
Same read-out and setting: the result for `CCSCc1c(C)c2ccccc2[nH]c1=O` reads “Active”; that for `COC(OC)c1c(C)c2ccccc2[nH]c1=O`, “inactive”.
With `CN[C@H](CC(C)C)C(=O)N[C@H]1C(=O)N[C@@H](CC(N)=O)C(=O)N[C@H]2C(=O)N[C@H]3C(=O)N[C@H](C(=O)N[C@H](C(=O)O)c4cc(O)cc(O)c4-c4cc3ccc4O)[C@H](O)c3ccc(c(Cl)c3)Oc3cc2cc(c3O[C@@H]2O[C@H](CO)[C@@H](O)[C@H](O)[C@H]2O[C@H]2C[C@](C)(N)[C@H](O)[C@H](C)O2)Oc2ccc(cc2Cl)[C@H]1O` [VANCOMYCIN], the zone of inhibition at 2000 µg/mL in the assay with Bacillus spizizenii [2] was 19 mm.
Take `O=C(O)c1cn(C2CC2)c2cc(N3CCNCC3)c(F)cc2c1=O` [CIPROFLOXACIN]: the zone of inhibition at 2000 µg/mL in the assay with Pseudomonas aeruginosa [5] worked out at 35 mm.
As for `CSC(SC)c1c(C)c2ccccc2[nH]c1=O`, the outcome with Pseudomonas aeruginosa [4] was inactive. Besides, in the assay with Bacillus spizizenii [1], the “swarming motility inhibition (active/not active)” value was “inactive”.
As for `Cn1c(Cc2ccccc2)cc(=O)c2ccccc21`, in the assay with Pseudomonas aeruginosa [4], the outcome was inactive. Moreover, the “swarming motility inhibition (active/not active)” value in the assay on Bacillus spizizenii [1] was “inactive”.
